Source: PubChem BioAssay
Sampled rows, rich in hits. Any-hit rate of the full collection: about 1.6%.
TLR4-MyD88 BLA: inhibitors of human TLR4-MyD88 binding. 0.18% of 200,000 active. inhibition, % at 8.4 µM. HeLa CL3-4 TLR4/MyD88 BLA complementation, FRET ratio. AID 861; in the data active means inhibition above about 25%;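 further: 0% = vehicle and 100% = reference inhibitor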
Beta2AR agonist: human beta-2 adrenergic receptor agonism by FAP; 0.43% of 340,000 active; P07550; Am2.2-beta2AR cells, FAP receptor internalization, flow cytometry; response, % (test concentration not listed);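 active means response above a set limit, near 3 SD of response in nonfluorescent compounds, cut at about 42% in these data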
Dynein cargo inh: dynein cargo transport inhibition; 3617.4 mouse cells, GR-EGFP nuclear translocation imaging; test concentration mostly 20 µM; stimulated with dexamethasone, 1 µM; hits give low values; z-score, hits read low; 0.47% of 220,000 active; AID 1381;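 active means plate z-score of nuclear minus cytoplasmic receptor signal below a set negative limit, without overly bright fluorescence or cell loss, cut at about -3.5 in these data, passing the limit was not always enough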;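 further: z-score of nuclear minus cytoplasmic ring GR-EGFP intensity difference per well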
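medium = tetracycline-free induction medium containing charcoal-stripped FBS | also added = 1.0 µM final dexamethasone stimulus | schedule = 48 h induction, 1 h compound, 30 min dex at 37 °C | technique = fixed, Hoechst-stained cells imaged at 10x for EGFP | measure = GR-EGFP nuclear translocation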
TLR9-MyD88 inh: TLR9-MyD88 interaction inhibition; Q9NR96+Q99836; CHO BLA complementation TLR9-MyD88, CCF4 FRET ratio; inhibition, % at 4.98 µM; 0.21% of 340,000 active; AID 504734;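 active means inhibition above the mean over all tested compounds plus 3 SD, cut at about 21% in these data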;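 further: 0% = DMSO only wells and 100% = clavulanate BLA inhibitor control wells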
NOD2 RIPK2 PPI: blocks binding of human NOD2 to RIPK2. CHO BLA complementation NOD2-RIPK2, CCF4 ratio. inhibition, % at 4.98 µM. 0.38% of 360,000 active. AID 624267; in the data active means inhibition above about 21%;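 further: 0% = vehicle only and 100% = reference blocker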
ABHD5-PLIN5 inh: blocks binding of human ABHD5 to perilipin-5; Split G. princeps luciferase complementation, luminescence, 4 h; inhibition, % at 4 µM; Q00G26+Q8WTS1; AID 602281; 0.78% of 360,000 active;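 active means inhibition above the mean inhibition across every tested compound plus 3 SD, cut at about 22% in these data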;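 further: 0% = DMSO only wells and the 100% control is not disclosed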
ABHD5 PLIN5 conf: confirmation of human ABHD5-PLIN5 interaction inhibitors; shares compounds with ABHD5-PLIN5 inh; biochemical ABHD5-PLIN5 interaction, luminescence; inhibition, % at 4 µM; 67% of 2,200 active; AID 651612; in the data active means inhibition above about 23%;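 further: 0% = DMSO vehicle wells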
HNF4 counter: HNF4 split-luciferase signal hit, counter-screen | shares compounds with ABHD5-PLIN5 inh | HNF4 dimerization, luminescence, biochemical | inhibition, % at 4 µM | 77% of 2,200 active | AID 651674;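 active means mean inhibition across replicate wells exceeding the computed hit threshold, cut at about 13% in these data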;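 further: light from luciferase halves that rejoin when HNF4 fusion proteins dimerize; 0% = DMSO only wells and the 100% control is not given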
Active calls of the source: *; . = no result shown.

SMILES	TLR4-MyD88 BLA	Beta2AR agonist	Dynein cargo inh	TLR9-MyD88 inh	NOD2 RIPK2 PPI	ABHD5-PLIN5 inh	ABHD5 PLIN5 conf	HNF4 counter
COc1cccc(CNC(=O)C(C)n2ccc3cc(S(=O)(=O)N4CCCC4)ccc32)c1 (configuration not stated)	.	3	.	-5	7	7	.	.
CN(CC(=O)N1CCCC1)S(=O)(=O)c1ccc(Cl)cc1	-7	-4	2.2	-5	-6	27*	5	3
N#C/C(=C\c1ccco1)C(=O)NCc1ccccc1	16	0	-0.74	5	0	2	.	.
C#CCNC(=O)C1=C[C@H](C)[C@@H](CCCO)[C@H](OCC)O1	-5	4	-0.58	1	-9	9	.	.
N#Cc1ccc(/C=C/C(=O)c2ccc3c(c2)OCO3)cc1	16	6	-1.1	-2	-7	33*	88*	82*
O=C(Nc1cccc(F)c1)/C(=C\c1ccco1)NC(=O)c1ccco1	.	5	.	0	-3	27*	3	0
Cc1ccc(/C=[N+](\[O-])c2ccccc2C)o1	.	3	.	-8	-25	23*	2	11
COc1cc(C(C2C(=O)CC(C)(C)CC2=O)C2C(=O)CC(C)(C)CC2=O)ccc1OC(C)=O	.	0	.	-3	-5	25*	37*	33*
CCn1nc(C)cc1C(=O)Sc1ccc(Cl)cc1Cl	.	-3	-2	8	-15	4	.	.
CCC(=O)N1CCN(c2nc(CC)nc3sc4c(c23)CCCC4)CC1	.	-5	.	-3	-11	-3	.	.
COC(=O)C1=CN(c2ccc3c(c2)OCO3)C(N)=C(C#N)C1c1ccccc1 (configuration not stated)	.	.	.	.	-5	-3	.	.
CC(=O)Nc1ccc(S(=O)(=O)Oc2cccc(/C=C3\SC(N)=NC3=O)c2)cc1	13	3	0.79	3	-3	28*	35*	22*
Cc1ccc2sc(N(CCCN(C)C)C(=O)CN3C(=O)c4ccccc4C3=O)nc2c1C	-19	2	0.033	-13	9	31*	23*	.
CCOC(=O)c1c(NC(C)=O)sc2c1CCN(Cc1ccccc1)C2	.	7	.	0	10	-8	.	.
O=C(/C=C/c1cccc([N+](=O)[O-])c1)c1ccc([N+](=O)[O-])o1	.	67*	.	8	5	72*	105*	111*
COc1cc(C2Nc3cccc4cccc(c34)N2)ccc1OC(C)=O	7	11	-0.27	0	-6	3	.	.
COc1ccc(-n2c(O)c(/C=C3\C=Nc4ccccc43)c(=O)[nH]c2=O)cc1	.	3	.	-3	4	31*	11	24*
CCCCNC(=O)C1(C)CCCCN1C(=O)c1ccc2c(c1)C(C)(C)CCC2(C)C (configuration not stated)	.	.	.	.	-4	0	.	.
CNC(=O)COc1coc(CN2CCN(c3ccc(OC)cc3)CC2)cc1=O	.	20	.	-5	-3	8	.	.
Nc1nc(N2CCN(C/C=C/c3ccccc3)CC2)nc2ccccc12	1	-8	-1.3	-3	-3	28*	31*	7
COc1ccc(C(CCN2CCOCC2)c2c(OC)cc(OC)c3c(-c4ccccc4)cc(=O)oc23)cc1 (configuration not stated)	.	8	.	2	4	25*	11	8
O=[N+]([O-])c1cc(S(=O)(=O)NCCN2CCOCC2)ccc1Sc1nnnn1-c1ccccc1	7	5	-3.4	5	2	13	.	.
O=C(Nc1ccc2nc(-c3ccco3)c(-c3ccco3)nc2c1)N1CCCCCC1	13	.	-1.1	.	.	.	.	.
C[C@H]1COc2cc(N3CCC[C@@H]3CO)ccc2S(=O)(=O)N1	.	.	.	.	-5	-5	.	.
CCOC(=O)c1ccccc1NC(=O)COC(=O)CSc1ccccc1	.	-5	.	-11	2	7	.	.
SMILES	TLR4-MyD88 BLA	Beta2AR agonist	Dynein cargo inh	TLR9-MyD88 inh	NOD2 RIPK2 PPI	ABHD5-PLIN5 inh	ABHD5 PLIN5 conf	HNF4 counter
O=C(O)c1cccc(-n2sc3ccccc3c2=O)c1	.	-1	.	0	4	109*	97*	120*
COc1ccc(/C=C/C(=O)c2ccncc2)c2ccccc12	2	18	-0.51	3	1	56*	84*	79*
O=C(NCc1ccc(OC(F)(F)F)cc1)c1cccc2c1C(=O)c1ccc(N3CCC(Cc4ccccc4)CC3)cc1S2(=O)=O	.	-12	.	6	5	0	.	.
COc1ccccc1N1C(=O)C2CC(C)=C(C)CC2C1=O (configuration not stated)	-2	9	-0.94	-4	0	-3	.	.
O=C(c1ccccc1NS(=O)(=O)c1ccc([N+](=O)[O-])cc1[N+](=O)[O-])N1O[C@@H]2C=C[C@H]1C2	.	2	.	-7	0	27*	49*	74*
CC(=O)Nc1cccc(C(=O)/C=C/c2ccc(/C=C/C(=O)c3cccc(NC(C)=O)c3)cc2)c1	5	.	-2.1	.	.	.	.	.
O=C1/C(=C/c2ccc(O)cc2)COc2ccccc21	.	-4	.	-5	9	25*	50*	60*
COc1cc(OC)c(C(=O)/C=C/c2ccccc2)c(O)c1O	.	-5	-2.3	-5	-2	39*	50*	38*
Cn1c(NCCN(CCO)CCCc2ccc([N+](=O)[O-])cc2)cc(=O)n(C)c1=O	.	-6	.	-2	-5	30*	2	2
CCN(CC)CCN(CC(=O)Nc1c(C)cc(C)cc1C)C(=O)c1ccccc1	.	3	.	4	-8	24*	33*	-6
Cc1cccc(C)c1NC(=O)C(c1ccnc2ccccc12)n1c(=O)c(-c2ccco2)nc2ccccc21 (configuration not stated)	.	.	.	.	-17	45*	52*	13*
CC(CCc1ccccn1)(CCc1ccccn1)C(=O)c1ccccc1	.	-6	.	9	11	4	.	.
Cc1cccc(OCC(=O)Nc2ccc3c(c2)nc(CCN2CCC(C)CC2)n3C)c1	.	2	.	5	-1	5	.	.
O=C(NC(c1ccc(Cl)cc1)c1ccsc1)C1CCN(CCOc2ccc(Cl)cc2)CC1 (configuration not stated)	.	.	.	.	-4	11	.	.
CCOC(=O)c1c(C)[nH]c(C)c1C(=O)COC(=O)c1ccc(S(=O)(=O)N(CC)CC)cc1	-4	0	0.31	5	-6	-6	.	.
OC(c1ccccc1)C(O)C(c1ccccc1)N1CCCCC1 (configuration not stated)	.	-2	.	5	-13	-16	.	.
O=C(NC(=S)Nc1ccccc1F)C1CCCCC1	.	-7	.	-4	-6	-4	.	.
